Results taken from ChEMBL document CHEMBL2203170, “Synthesis, DNA-PK inhibition, anti-platelet activity studies of 2-(N-substituted-3-aminopyridine)-substituted-1,3-benzoxazines and DNA-PK and PI3K inhibition, homology modelling studies of 2-morpholino-(7,8-di and 8-substituted)-1,3-benzoxazines” (Eur J Med Chem, 2012).
pIC50: −log10 of the molar value.

How the values were obtained:
[1] = target: DNA-dependent protein kinase catalytic subunit (Homo sapiens, UniProt P78527); assay: Inhibition of DNA-PK using EPPLSQEAFADLWKK as substrate after 5 mins by ADP-Glo kinase assay
[2] = target: Phosphatidylinositol 4,5-bisphosphate 3-kinase catalytic subunit gamma isoform (Homo sapiens, UniProt P48736); assay: Inhibition of PI3Kgamma by HTRF assay in presence of ATP
[3] = target: T1, Phosphatidylinositol 4,5-bisphosphate 3-kinase catalytic subunit delta isoform (Homo sapiens, UniProt O00329); assay: Inhibition of PI3Kdelta by HTRF assay in presence of ATP
T1 sequence (O00329 whole entry): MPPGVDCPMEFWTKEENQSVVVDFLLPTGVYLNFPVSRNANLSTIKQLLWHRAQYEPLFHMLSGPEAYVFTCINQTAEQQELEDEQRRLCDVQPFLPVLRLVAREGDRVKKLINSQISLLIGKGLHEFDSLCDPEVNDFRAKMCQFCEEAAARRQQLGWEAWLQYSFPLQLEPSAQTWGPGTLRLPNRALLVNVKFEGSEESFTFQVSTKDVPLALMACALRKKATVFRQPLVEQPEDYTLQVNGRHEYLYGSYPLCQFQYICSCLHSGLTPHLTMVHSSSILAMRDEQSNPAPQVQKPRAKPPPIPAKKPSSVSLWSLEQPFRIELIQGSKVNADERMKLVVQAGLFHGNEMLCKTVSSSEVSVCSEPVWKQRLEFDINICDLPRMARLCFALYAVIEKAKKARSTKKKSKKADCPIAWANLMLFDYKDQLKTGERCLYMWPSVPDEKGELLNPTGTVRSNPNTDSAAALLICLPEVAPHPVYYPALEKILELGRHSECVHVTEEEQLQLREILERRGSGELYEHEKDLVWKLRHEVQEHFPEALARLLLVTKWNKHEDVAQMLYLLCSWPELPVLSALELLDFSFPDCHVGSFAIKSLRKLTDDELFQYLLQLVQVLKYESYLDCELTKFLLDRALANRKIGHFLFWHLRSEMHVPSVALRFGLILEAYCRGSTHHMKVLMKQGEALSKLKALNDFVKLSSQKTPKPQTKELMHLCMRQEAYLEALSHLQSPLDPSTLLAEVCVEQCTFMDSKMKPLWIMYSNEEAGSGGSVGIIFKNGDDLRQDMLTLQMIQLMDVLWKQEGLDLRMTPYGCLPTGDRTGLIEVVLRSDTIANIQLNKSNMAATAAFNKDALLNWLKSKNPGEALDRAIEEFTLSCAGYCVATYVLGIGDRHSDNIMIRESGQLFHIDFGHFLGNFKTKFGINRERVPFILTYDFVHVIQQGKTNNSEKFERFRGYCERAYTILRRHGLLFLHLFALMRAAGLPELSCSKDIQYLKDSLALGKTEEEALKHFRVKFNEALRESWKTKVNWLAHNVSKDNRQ

[4] = target: Phosphatidylinositol 4,5-bisphosphate 3-kinase catalytic subunit beta isoform (Homo sapiens, UniProt P42338); assay: Inhibition of PI3Kbeta by HTRF assay in presence of ATP
[5] = target: Phosphatidylinositol 4,5-bisphosphate 3-kinase catalytic subunit alpha isoform (Homo sapiens, UniProt P42336); assay: Inhibition of PI3Kalpha by HTRF assay in presence of ATP
[6] = Antiplatelet activity against human platelet assessed as inhibition of collagen-induced platelet aggregation incubated for 2 mins before collagen induction by two-channel platelet aggregometer; type: functional, cell-based
How it was run: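 Venous blood from healthy, drug-free volunteers collected into trisodium citrate 22.0 g/L. Aggregation was measured optically in a two-channel aggregometer, following an earlier protocol.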

Chain of DNA-dependent protein kinase catalytic subunit (P78527 whole entry, canonical isoform): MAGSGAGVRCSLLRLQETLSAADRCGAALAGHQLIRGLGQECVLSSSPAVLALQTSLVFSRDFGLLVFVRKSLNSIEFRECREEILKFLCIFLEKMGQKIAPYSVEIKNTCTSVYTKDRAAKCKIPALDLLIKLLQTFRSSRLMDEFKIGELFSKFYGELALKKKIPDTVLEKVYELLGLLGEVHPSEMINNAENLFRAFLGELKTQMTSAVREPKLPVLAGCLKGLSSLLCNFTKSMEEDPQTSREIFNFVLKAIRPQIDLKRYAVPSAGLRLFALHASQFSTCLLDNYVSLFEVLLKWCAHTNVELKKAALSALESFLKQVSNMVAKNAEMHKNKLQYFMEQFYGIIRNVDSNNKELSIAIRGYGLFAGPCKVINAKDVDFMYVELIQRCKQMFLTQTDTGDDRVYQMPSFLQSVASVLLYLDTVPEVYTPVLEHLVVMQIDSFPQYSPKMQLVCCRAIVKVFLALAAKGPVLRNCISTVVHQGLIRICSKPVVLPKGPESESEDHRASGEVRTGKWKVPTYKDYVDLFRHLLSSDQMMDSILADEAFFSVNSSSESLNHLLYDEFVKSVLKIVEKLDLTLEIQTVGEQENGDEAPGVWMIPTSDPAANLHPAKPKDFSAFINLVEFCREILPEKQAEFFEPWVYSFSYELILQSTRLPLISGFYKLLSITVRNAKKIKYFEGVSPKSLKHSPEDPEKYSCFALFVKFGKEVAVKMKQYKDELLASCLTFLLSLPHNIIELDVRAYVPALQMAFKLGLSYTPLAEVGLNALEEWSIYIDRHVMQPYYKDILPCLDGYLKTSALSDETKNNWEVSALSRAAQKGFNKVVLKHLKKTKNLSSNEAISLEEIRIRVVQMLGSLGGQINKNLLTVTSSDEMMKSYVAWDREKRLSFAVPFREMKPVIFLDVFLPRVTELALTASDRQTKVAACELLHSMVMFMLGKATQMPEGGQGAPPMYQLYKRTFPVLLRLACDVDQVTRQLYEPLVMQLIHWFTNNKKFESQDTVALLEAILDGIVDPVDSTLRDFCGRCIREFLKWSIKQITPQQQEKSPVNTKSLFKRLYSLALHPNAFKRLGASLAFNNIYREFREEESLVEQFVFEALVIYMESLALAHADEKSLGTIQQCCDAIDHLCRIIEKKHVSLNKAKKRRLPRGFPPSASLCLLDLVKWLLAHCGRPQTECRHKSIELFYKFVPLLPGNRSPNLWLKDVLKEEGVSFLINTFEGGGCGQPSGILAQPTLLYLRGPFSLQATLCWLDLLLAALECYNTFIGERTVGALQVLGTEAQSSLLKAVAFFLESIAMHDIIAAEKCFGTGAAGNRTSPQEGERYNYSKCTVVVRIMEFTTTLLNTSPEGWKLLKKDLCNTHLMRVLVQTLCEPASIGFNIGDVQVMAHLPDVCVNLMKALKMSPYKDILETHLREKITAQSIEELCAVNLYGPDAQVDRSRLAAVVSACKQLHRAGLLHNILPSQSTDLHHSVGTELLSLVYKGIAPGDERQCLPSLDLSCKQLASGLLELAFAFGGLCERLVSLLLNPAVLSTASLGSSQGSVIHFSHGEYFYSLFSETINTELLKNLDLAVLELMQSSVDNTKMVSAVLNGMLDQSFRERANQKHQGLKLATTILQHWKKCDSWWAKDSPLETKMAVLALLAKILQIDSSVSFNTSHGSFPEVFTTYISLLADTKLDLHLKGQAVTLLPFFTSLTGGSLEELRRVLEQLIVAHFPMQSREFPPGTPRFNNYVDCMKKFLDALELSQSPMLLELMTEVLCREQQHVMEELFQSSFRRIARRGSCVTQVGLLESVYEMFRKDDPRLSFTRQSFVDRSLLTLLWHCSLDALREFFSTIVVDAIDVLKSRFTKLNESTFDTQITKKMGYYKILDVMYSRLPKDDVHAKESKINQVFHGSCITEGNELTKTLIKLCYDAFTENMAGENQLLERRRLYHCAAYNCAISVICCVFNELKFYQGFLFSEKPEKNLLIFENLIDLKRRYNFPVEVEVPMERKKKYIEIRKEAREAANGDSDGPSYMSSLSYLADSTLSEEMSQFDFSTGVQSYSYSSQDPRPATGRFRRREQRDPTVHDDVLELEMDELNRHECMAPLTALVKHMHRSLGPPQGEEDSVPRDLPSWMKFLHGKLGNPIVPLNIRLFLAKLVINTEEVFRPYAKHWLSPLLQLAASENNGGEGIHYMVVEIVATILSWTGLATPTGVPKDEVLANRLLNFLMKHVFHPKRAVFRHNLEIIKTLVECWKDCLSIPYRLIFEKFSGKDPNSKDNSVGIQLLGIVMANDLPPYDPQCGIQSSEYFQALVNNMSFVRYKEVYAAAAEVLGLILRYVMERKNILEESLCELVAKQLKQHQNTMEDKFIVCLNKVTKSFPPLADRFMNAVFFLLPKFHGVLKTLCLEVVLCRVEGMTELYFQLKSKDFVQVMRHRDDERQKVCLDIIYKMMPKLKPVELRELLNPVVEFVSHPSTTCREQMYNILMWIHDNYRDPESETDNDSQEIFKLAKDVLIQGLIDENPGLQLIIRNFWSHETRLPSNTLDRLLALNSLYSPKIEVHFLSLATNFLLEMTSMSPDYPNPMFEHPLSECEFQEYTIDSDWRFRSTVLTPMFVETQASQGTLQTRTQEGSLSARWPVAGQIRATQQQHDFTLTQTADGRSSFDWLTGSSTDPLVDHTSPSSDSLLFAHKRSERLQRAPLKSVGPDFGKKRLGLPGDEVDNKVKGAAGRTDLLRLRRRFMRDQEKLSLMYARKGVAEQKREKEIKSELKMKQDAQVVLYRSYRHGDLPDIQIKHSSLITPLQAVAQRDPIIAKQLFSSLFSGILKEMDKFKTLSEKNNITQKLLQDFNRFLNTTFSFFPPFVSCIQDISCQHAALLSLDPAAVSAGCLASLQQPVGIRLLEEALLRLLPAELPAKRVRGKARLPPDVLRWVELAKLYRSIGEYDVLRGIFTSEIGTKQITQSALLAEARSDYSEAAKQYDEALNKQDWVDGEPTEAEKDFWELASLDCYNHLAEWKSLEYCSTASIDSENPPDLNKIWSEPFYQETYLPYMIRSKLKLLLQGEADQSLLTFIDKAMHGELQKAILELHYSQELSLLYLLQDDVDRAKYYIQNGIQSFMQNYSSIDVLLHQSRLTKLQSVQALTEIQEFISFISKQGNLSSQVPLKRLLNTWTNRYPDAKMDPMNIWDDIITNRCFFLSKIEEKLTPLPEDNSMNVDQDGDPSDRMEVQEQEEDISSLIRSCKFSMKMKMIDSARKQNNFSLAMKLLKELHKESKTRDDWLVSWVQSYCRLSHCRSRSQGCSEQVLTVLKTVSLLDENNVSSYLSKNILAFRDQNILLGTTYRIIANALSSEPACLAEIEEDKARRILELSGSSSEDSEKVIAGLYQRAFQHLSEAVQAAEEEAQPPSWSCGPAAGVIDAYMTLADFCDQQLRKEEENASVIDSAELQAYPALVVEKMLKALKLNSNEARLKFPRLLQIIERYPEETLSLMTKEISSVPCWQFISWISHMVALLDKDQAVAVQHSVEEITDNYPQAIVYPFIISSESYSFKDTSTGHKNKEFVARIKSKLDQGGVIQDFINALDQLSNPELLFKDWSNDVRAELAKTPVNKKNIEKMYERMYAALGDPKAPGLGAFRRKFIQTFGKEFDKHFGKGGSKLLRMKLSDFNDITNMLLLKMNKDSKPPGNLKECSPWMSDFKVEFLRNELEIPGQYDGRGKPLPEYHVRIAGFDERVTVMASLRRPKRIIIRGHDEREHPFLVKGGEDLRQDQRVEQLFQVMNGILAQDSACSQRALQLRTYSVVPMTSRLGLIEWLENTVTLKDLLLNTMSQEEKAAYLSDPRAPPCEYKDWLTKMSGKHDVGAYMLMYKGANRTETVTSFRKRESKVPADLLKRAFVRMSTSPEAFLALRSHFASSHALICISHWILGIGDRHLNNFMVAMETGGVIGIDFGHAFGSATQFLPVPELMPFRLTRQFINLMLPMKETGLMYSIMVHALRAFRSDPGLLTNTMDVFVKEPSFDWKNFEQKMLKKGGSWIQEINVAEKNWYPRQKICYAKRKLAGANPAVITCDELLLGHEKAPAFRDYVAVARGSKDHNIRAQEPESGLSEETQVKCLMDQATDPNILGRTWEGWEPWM
Chain of Phosphatidylinositol 4,5-bisphosphate 3-kinase catalytic subunit alpha isoform (P42336 whole entry, canonical isoform): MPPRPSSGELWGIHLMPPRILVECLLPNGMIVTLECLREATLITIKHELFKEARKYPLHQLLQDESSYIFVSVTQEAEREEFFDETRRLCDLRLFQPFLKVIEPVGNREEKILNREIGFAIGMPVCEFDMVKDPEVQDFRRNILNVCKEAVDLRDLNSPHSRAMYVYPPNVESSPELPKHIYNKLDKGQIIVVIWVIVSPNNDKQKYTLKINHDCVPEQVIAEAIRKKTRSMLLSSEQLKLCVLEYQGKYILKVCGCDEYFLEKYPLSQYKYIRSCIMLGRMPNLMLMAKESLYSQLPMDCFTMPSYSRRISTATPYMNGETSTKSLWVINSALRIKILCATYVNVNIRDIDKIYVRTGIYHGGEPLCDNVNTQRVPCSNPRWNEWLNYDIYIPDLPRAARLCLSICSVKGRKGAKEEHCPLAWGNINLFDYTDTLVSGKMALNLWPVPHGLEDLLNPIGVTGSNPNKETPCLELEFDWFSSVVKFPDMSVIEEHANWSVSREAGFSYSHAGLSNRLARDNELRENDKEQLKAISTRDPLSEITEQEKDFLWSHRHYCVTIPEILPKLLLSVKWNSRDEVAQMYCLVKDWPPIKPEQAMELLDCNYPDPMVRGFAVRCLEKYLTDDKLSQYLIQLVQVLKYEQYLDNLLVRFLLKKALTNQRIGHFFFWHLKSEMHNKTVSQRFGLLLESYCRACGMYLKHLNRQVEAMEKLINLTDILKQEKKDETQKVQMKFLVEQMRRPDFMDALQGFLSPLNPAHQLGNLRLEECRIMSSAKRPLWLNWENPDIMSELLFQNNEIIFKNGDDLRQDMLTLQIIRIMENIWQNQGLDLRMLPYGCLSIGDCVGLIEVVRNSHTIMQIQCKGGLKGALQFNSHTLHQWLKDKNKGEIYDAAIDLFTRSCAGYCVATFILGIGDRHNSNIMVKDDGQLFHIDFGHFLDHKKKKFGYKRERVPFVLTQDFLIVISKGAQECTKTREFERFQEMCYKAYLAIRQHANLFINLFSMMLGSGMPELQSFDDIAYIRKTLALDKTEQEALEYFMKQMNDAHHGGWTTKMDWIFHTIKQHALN

CN1CCN(CCOc2cccc3c(=O)nc(N4CCOCC4)oc23)CC1
pIC50 [1]: 5.77

O=c1nc(N2CCOCC2)oc2cc(OCc3ccccn3)ccc12
pIC50 [1]: 5.57

Cc1c(OCc2ccccn2)ccc2c(=O)nc(N3CCOCC3)oc12
pIC50 [1]: 5.89

O=c1nc(N2CCOCC2)oc2cc(OCc3cccnc3)ccc12
pIC50 [1]: 5.60

Cc1c(OCc2cccnc2)ccc2c(=O)nc(N3CCOCC3)oc12
pIC50 [2]: 6.14 | pIC50 [3]: 5.69 | pIC50 [4]: 6.85 | pIC50 [5]: 6.89 | pIC50 [1]: 6.55

O=c1nc(N2CCOCC2)oc2c(OCc3cccnc3)cccc12
pIC50 [1]: 6.44

O=c1nc(N2CCOCC2)oc2cc(OCc3ccncc3)ccc12
pIC50 [1]: 5.38

Cc1c(OCc2ccncc2)ccc2c(=O)nc(N3CCOCC3)oc12
pIC50 [1]: 5.92

O=c1nc(N2CCOCC2)oc2c(OCc3ccncc3)cccc12
pIC50 [1]: 5.80

O=c1nc(Nc2cccnc2)oc2c(-c3ccccc3)cccc12
pIC50 [6]: 4.12

O=c1nc(Nc2cccnc2)oc2ccccc12
pIC50 [6]: 4.05

Cc1cccc2c(=O)nc(N(Cc3cccnc3)c3cccnc3)oc12
pIC50 [6]: 4.00

O=c1nc(N(Cc2cccnc2)c2cccnc2)oc2c(-c3ccccc3)cccc12
pIC50 [6]: 4.19

O=c1nc(N(Cc2ccncc2)c2cccnc2)oc2c(-c3ccccc3)cccc12
pIC50 [6]: 4.12

O=c1nc(N(Cc2ccncc2)c2cccnc2)oc2cc(OCc3ccncc3)ccc12
pIC50 [6]: 4.26

Cc1c(OCc2ccccn2)ccc2c(=O)nc(N(Cc3ccccn3)c3cccnc3)oc12
pIC50 [6]: 4.46

Cc1c(OCc2cccnc2)ccc2c(=O)nc(N(Cc3cccnc3)c3cccnc3)oc12
pIC50 [1]: 5.60 | pIC50 [6]: 5.00

Cc1c(OCc2ccccn2)ccc2c(=O)n(Cc3ccccn3)c(=O)oc12
pIC50 [6]: 4.07

Cc1c(OCc2cccnc2)ccc2c(=O)n(Cc3cccnc3)c(=O)oc12
pIC50 [1]: 5.00 | pIC50 [6]: 4.12

Cc1c(OCc2ccccc2)ccc2c(=O)n(Cc3ccccc3)c(=O)oc12
pIC50 [6]: 4.07

O=c1nc(N2CCOCC2)oc2c(OCc3ccccn3)cccc12
pIC50 [1]: 6.21

Cc1cccc2c(=O)nc(N(Cc3ccccn3)c3cccnc3)oc12
pIC50 [1]: 4.60

O=c1nc(N(Cc2ccccn2)c2cccnc2)oc2c(OCc3ccccn3)cccc12
pIC50 [1]: 5.11

O=c1nc(N(Cc2cccnc2)c2cccnc2)oc2c(OCc3cccnc3)cccc12
pIC50 [1]: 4.87

O=c1nc(N(Cc2ccccn2)c2cccnc2)oc2cc(OCc3ccccn3)ccc12
pIC50 [1]: 5.24

O=c1nc(N(Cc2cccnc2)c2cccnc2)oc2cc(OCc3cccnc3)ccc12
pIC50 [1]: 4.83

O=c1nc(N2CCOCC2)oc2c(-c3ccccc3)cccc12
pIC50 [2]: 5.82 | pIC50 [3]: 6.02 | pIC50 [4]: 5.47 | pIC50 [5]: 5.39 | pIC50 [1]: 6.52

CN1CCN(CCOc2ccc3c(=O)nc(N4CCOCC4)oc3c2)CC1
pIC50 [1]: 5.17

Cc1c(OCCN2CCN(C)CC2)ccc2c(=O)nc(N3CCOCC3)oc12
pIC50 [2]: ≤ 4.00 | pIC50 [3]: ≤ 4.00 | pIC50 [4]: ≤ 4.00 | pIC50 [5]: ≤ 4.00 | pIC50 [1]: 6.30
